Laboratory results taken from paper PMC9979266 (Acta Pharmaceutica Sinica. B, 2022).

Assays:
NIH3T3 cells = experiment: MTT cell cytotoxicity assay, NIH3T3; format: cell-based, murine; conditions: 10–160 μmol/L, 24 h, n = 3
[1] = test system: TGF-β1-induced A549 cells; experiment: Marker expression; format: cell-based, human; conditions: n = 3; for miR-23b-5p expression after inhibitor treatment: 10 μmol/L pretreatment, qPCR
Method in brief: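 A549 in RPMI 1640 + 10% FBS, plated 24 h, serum-starved overnight. Three pathway inhibitors at 10 μmol/L added 30 min before TGF-β1 (5 ng/mL) plus test peptide. Harvest: RNA/protein at 48 h, phosphoproteins at 1 h. Western: 30 μg protein, 10% SDS-PAGE, ECL, GAPDH-normalised. qPCR: 2−ΔΔCt with GAPDH (mRNA) or U6 (miRNA) reference. At least three independent replicates, mean ± SD.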

Compound	Cytotoxicity against NIH3T3 cells (NIH3T3 cells)	miR-23b-5p expression after inhibitor treatment [1]	AQP5 expression after inhibitor pretreatment ([1]; 10 μmol/L, 30 min pretreatment, Western blot)
DHNAPQIR-NH2 [DR4dA]	no toxicity	–	–
DHANPQIR-NH2 [DR3dA]	no toxicity	–	–
DHAAPQIR-NH2 [DR3d4dA]	no toxicity	–	–
COc1cccc(-c2cc(=O)c3ccccc3o2)c1N [PD98059]	–	reduced	elevated
C[S+]([O-])c1ccc(-c2nc(-c3ccncc3)c(-c3ccc(F)cc3)[nH]2)cc1 (stereo not drawn) [SB203580]	–	reduced	–
